Source: ChEMBL document CHEMBL2086252, “Syntheses and evaluation of anticonvulsant activity of novel branched alkyl carbamates” (J Med Chem, 2012)
Activity calls are given as the source filed them. No cut-off for these calls is given here.

Tests used:
Mus musculus [1] = assay: Anticonvulsant activity in albino CF1 mouse assessed as protection against maximal electroshock-induced seizures at 100 mg/kg, ip after 4 hrs; format: functional, organism-based; parameters: dose 100 mg/kg
Summary of the method: (§1)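 Mice dosed ip at 30, 100 or 300 mg/kg, then tested 0.5 h and 4 h after administration in the MES or scMet test. Protection was recorded as animals protected over animals tested. Neurotoxicity was recorded as motor impairment or sedation, as animals affected over animals tested.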

Rattus norvegicus [2] = assay: Neurotoxicity in pilocarpine-induced status epilepticus Sprague-Dawley albino rat model assessed as minimal motor impairment at 100 mg/kg, ip after 2 hrs by rotarod test; format: toxicity, organism-based; parameters: dose 100 mg/kg, route intraperitoneal; conditions: in vivo
Mus musculus [3] = assay: Neurotoxicity in albino CF1 mouse assessed as minimal motor impairment at 30 mg/kg, ip after 4 hrs by rotarod test; format: toxicity, organism-based; parameters: dose 30 mg/kg, route intraperitoneal; conditions: in vivo; summary of the method: as §1
Rattus norvegicus [4] = assay: Neurotoxicity in pilocarpine-induced status epilepticus Sprague-Dawley albino rat model assessed as minimal motor impairment at 30 mg/kg, ip after 2 hrs by rotarod test; format: toxicity, organism-based; parameters: dose 30 mg/kg, route intraperitoneal; conditions: in vivo
Summary of the method: (§2)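 Rat pilocarpine status epilepticus model: test carbamate given at 0 or 30 min after the first observed Racine stage 3 motor seizure, which marks SE onset. Neurotoxicity was scored within the same model.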

Rattus norvegicus [5] = assay: Anticonvulsant activity in Sprague-Dawley albino rat assessed as protection against maximal electroshock-induced seizures at 30 mg/kg, po after 2 hrs; format: functional, organism-based; parameters: dose 30 mg/kg
Summary of the method: (§3)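 Rats dosed orally. Anti-MES protection was scored as animals protected over animals tested at each time after dosing. Neurotoxicity was scored as motor impairment or sedation, as animals affected over animals tested.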

Rattus norvegicus [6] = assay: Neurotoxicity in pilocarpine-induced status epilepticus Sprague-Dawley albino rat model assessed as minimal motor impairment at 30 mg/kg, ip after 0.5 hrs by rotarod test; format: toxicity, organism-based; parameters: dose 30 mg/kg, route intraperitoneal; conditions: in vivo; summary of the method: as §2
Rattus norvegicus [7] = assay: Neurotoxicity in pilocarpine-induced status epilepticus Sprague-Dawley albino rat model assessed as minimal motor impairment at 300 mg/kg, ip after 2 hrs by rotarod test; format: toxicity, organism-based; parameters: dose 300 mg/kg, route intraperitoneal; conditions: in vivo; summary of the method: as §2
Rattus norvegicus [8] = assay: Neurotoxicity in pilocarpine-induced status epilepticus Sprague-Dawley albino rat model assessed as minimal motor impairment at 100 mg/kg, ip after 0.5 hrs by rotarod test; format: toxicity, organism-based; parameters: dose 100 mg/kg, route intraperitoneal; conditions: in vivo
Rattus norvegicus [9] = assay: Protective index, ratio of TD50 for po dosed Sprague-Dawley albino rat by rotarod test to ED50 for po dosed Sprague-Dawley albino rat by subcutaneous metrazol seizures test; format: functional
Summary of the method: (§4)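 Protective index calculated as TD50/ED50, with TD50 and ED50 taken from the same species and dosing route.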

Rattus norvegicus [10] = assay: Neurotoxicity in pilocarpine-induced status epilepticus Sprague-Dawley albino rat model assessed as minimal motor impairment at 300 mg/kg, ip after 4 hrs by rotarod test; format: toxicity, organism-based; parameters: dose 300 mg/kg, route intraperitoneal; conditions: in vivo; summary of the method: as §2
Mus musculus [11] = assay: Anticonvulsant activity in albino CF1 mouse assessed as protection against subcutaneous metrazol-induced seizures at 30 mg/kg, ip after 0.5 hrs; format: functional, organism-based; parameters: dose 30 mg/kg; summary of the method: as §1
Rattus norvegicus [12] = assay: Neurotoxicity in pilocarpine-induced status epilepticus Sprague-Dawley albino rat model assessed as minimal motor impairment at 100 mg/kg, ip after 0.25 hr by rotarod test; format: toxicity, organism-based; parameters: dose 100 mg/kg, route intraperitoneal; conditions: in vivo
Mus musculus [13] = assay: Anticonvulsant activity in albino CF1 mouse assessed as protection against subcutaneous metrazol-induced seizures at 30 mg/kg, ip after 4 hrs; format: functional, organism-based; parameters: dose 30 mg/kg; summary of the method: as §1
Rattus norvegicus [14] = assay: Neurotoxicity in pilocarpine-induced status epilepticus Sprague-Dawley albino rat model assessed as minimal motor impairment at 30 mg/kg, ip after 1 hr by rotarod test; format: toxicity, organism-based; parameters: dose 30 mg/kg, route intraperitoneal; conditions: in vivo; summary of the method: as §2
Rattus norvegicus [15] = assay: Anticonvulsant activity in po dosed Sprague-Dawley albino rat assessed as protection against subcutaneous metrazol-induced seizures; format: functional
Summary of the method: (§5)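 Quantitative testing: rats dosed orally or ip in MES and scMet tests, and mice dosed ip, including the 6 Hz (32 mA) psychomotor seizure test. ED50 and TD50 were reported in mg/kg with ranges in parentheses. Protective index was calculated as TD50/ED50.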

Rattus norvegicus [16] = assay: Neurotoxicity in pilocarpine-induced status epilepticus Sprague-Dawley albino rat model assessed as minimal motor impairment at 30 mg/kg, ip after 4 hrs by rotarod test; format: toxicity, organism-based; parameters: dose 30 mg/kg, route intraperitoneal; conditions: in vivo; summary of the method: as §2
Rattus norvegicus [17] = assay: Neurotoxicity in pilocarpine-induced status epilepticus Sprague-Dawley albino rat model assessed as minimal motor impairment at 300 mg/kg, ip after 0.25 hr by rotarod test; format: toxicity, organism-based; parameters: dose 300 mg/kg, route intraperitoneal; conditions: in vivo; summary of the method: as §2
Mus musculus [18] = assay: Neurotoxicity in albino CF1 mouse assessed as minimal motor impairment at 30 mg/kg, ip after 0.5 hrs by rotarod test; format: toxicity, organism-based; parameters: dose 30 mg/kg, route intraperitoneal; conditions: in vivo; summary of the method: as §1
Mus musculus [19] = assay: Anticonvulsant activity in albino CF1 mouse assessed as protection against maximal electroshock-induced seizures at 30 mg/kg, ip after 0.5 hrs; format: functional, organism-based; parameters: dose 30 mg/kg; summary of the method: as §1
Mus musculus [20] = assay: Anticonvulsant activity in albino CF1 mouse assessed as protection against subcutaneous metrazol-induced seizures at 100 mg/kg, ip after 4 hrs; format: functional, organism-based; parameters: dose 100 mg/kg; summary of the method: as §1
Rattus norvegicus [21] = assay: Neurotoxicity in pilocarpine-induced status epilepticus Sprague-Dawley albino rat model assessed as minimal motor impairment at 300 mg/kg, ip after 0.5 hrs by rotarod test; format: toxicity, organism-based; parameters: dose 300 mg/kg, route intraperitoneal; conditions: in vivo; summary of the method: as §2
Mus musculus [22] = assay: Neurotoxicity in albino CF1 mouse assessed as minimal motor impairment at 300 mg/kg, ip after 4 hrs by rotarod test; format: toxicity, organism-based; parameters: dose 300 mg/kg, route intraperitoneal; conditions: in vivo; summary of the method: as §1
Mus musculus [23] = assay: Anticonvulsant activity in albino CF1 mouse assessed as protection against subcutaneous metrazol-induced seizures at 300 mg/kg, ip after 0.5 hrs; format: functional, organism-based; parameters: dose 300 mg/kg; summary of the method: as §1
Rattus norvegicus [24] = assay: Neurotoxicity in pilocarpine-induced status epilepticus Sprague-Dawley albino rat model assessed as minimal motor impairment at 30 mg/kg, ip after 0.25 hr by rotarod test; format: toxicity, organism-based; parameters: dose 30 mg/kg, route intraperitoneal; conditions: in vivo; summary of the method: as §2
Mus musculus [25] = assay: Neurotoxicity in albino CF1 mouse assessed as minimal motor impairment at 100 mg/kg, ip after 4 hrs by rotarod test; format: toxicity, organism-based; parameters: dose 100 mg/kg, route intraperitoneal; conditions: in vivo; summary of the method: as §1
Rattus norvegicus [26] = assay: Neurotoxicity in pilocarpine-induced status epilepticus Sprague-Dawley albino rat model assessed as minimal motor impairment at 100 mg/kg, ip after 4 hrs by rotarod test; format: toxicity, organism-based; parameters: dose 100 mg/kg, route intraperitoneal; conditions: in vivo
Mus musculus [27] = assay: Anticonvulsant activity in albino CF1 mouse assessed as protection against maximal electroshock-induced seizures at 100 mg/kg, ip after 0.5 hrs; format: functional, organism-based; parameters: dose 100 mg/kg; summary of the method: as §1
Rattus norvegicus [28] = assay: Anticonvulsant activity in po dosed Sprague-Dawley albino rat assessed as protection against maximal electroshock-induced seizures; format: functional; summary of the method: as §5
Rattus norvegicus [29] = assay: Protective index, ratio of TD50 for po dosed Sprague-Dawley albino rat by rotarod test to ED50 for po dosed Sprague-Dawley albino rat by maximal electroshock seizures test; format: functional; summary of the method: as §4
Rattus norvegicus [30] = assay: Neurotoxicity in Sprague-Dawley albino rat assessed as minimal motor impairment at 30 mg/kg, po by rotarod test; format: toxicity, organism-based; parameters: dose 30 mg/kg, route oral; conditions: in vivo; summary of the method: as §3
Mus musculus [31] = assay: Anticonvulsant activity in albino CF1 mouse assessed as protection against subcutaneous metrazol-induced seizures at 100 mg/kg, ip after 0.5 hrs; format: functional, organism-based; parameters: dose 100 mg/kg; summary of the method: as §1
Rattus norvegicus [32] = assay: Anticonvulsant activity in Sprague-Dawley albino rat assessed as protection against pilocarpine-induced status epilepticus at 65 mg/kg, ip; format: functional, organism-based; parameters: dose 65 mg/kg
Summary of the method: (§6)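 Pilocarpine status epilepticus model in rats. Number and severity of convulsive seizures were observed behaviourally.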

Mus musculus [33] = assay: Anticonvulsant activity in albino CF1 mouse assessed as protection against maximal electroshock-induced seizures at 300 mg/kg, ip after 4 hrs; format: functional, organism-based; parameters: dose 300 mg/kg; summary of the method: as §1
Mus musculus [34] = assay: Anticonvulsant activity in albino CF1 mouse assessed as protection against maximal electroshock-induced seizures at 300 mg/kg, ip after 0.5 hrs; format: functional, organism-based; parameters: dose 300 mg/kg; summary of the method: as §1
Mus musculus [35] = assay: Anticonvulsant activity in albino CF1 mouse assessed as protection against maximal electroshock-induced seizures at 30 mg/kg, ip after 4 hrs; format: functional, organism-based; parameters: dose 30 mg/kg; summary of the method: as §1
Rattus norvegicus [36] = assay: Anticonvulsant activity in Sprague-Dawley albino rat assessed as protection against maximal electroshock-induced seizures at 30 mg/kg, po after 4 hrs; format: functional, organism-based; parameters: dose 30 mg/kg; summary of the method: as §3
Mus musculus [37] = assay: Anticonvulsant activity in albino CF1 mouse assessed as protection against subcutaneous metrazol-induced seizures at 300 mg/kg, ip after 4 hrs; format: functional, organism-based; parameters: dose 300 mg/kg; summary of the method: as §1
Rattus norvegicus [38] = assay: Anticonvulsant activity in ip dosed Sprague-Dawley albino rat assessed as protection against pilocarpine-induced status epilepticus after 0.5 hrs; format: functional; summary of the method: as §6
[39] = Neurotoxicity in po dosed Sprague-Dawley albino rat assessed as minimal motor impairment by rotarod test; format: toxicity, organism-based; conditions: in vivo
Summary of the method: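 Rats dosed orally; 4 rats per time point after dosing. Neurotoxicity was scored as motor impairment or sedation and reported as number of animals affected over number tested.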

Rattus norvegicus [40] = assay: Neurotoxicity in pilocarpine-induced status epilepticus Sprague-Dawley albino rat model assessed as minimal motor impairment at 300 mg/kg, ip after 1 hr by rotarod test; format: toxicity, organism-based; parameters: dose 300 mg/kg, route intraperitoneal; conditions: in vivo; summary of the method: as §2
Rattus norvegicus [41] = assay: Anticonvulsant activity in Sprague-Dawley albino rat assessed as protection against maximal electroshock-induced seizures at 30 mg/kg, po after 1 hr; format: functional, organism-based; parameters: dose 30 mg/kg; summary of the method: as §3

Structure (SMILES): CCC(C)C(CC)COC(N)=O (racemic)
- Activity (Mus musculus [1]): inactive
- Activity (Rattus norvegicus [2]): Toxic
- Activity (Mus musculus [3]): Non-toxic
- Activity (Rattus norvegicus [4]): Toxic
- Activity (Rattus norvegicus [5]): inactive
- Activity (Rattus norvegicus [6]): Non-toxic
- Activity (Rattus norvegicus [7]): Non-toxic
- Activity (Rattus norvegicus [8]): Toxic
- Ratio TD50/ED50 (Rattus norvegicus [9]): 4.3
- Activity (Rattus norvegicus [10]): Non-toxic
- Activity (Mus musculus [11]): inactive
- Activity (Rattus norvegicus [12]): Toxic
- Activity (Mus musculus [13]): inactive
- Activity (Rattus norvegicus [14]): Non-toxic
- ED50 (Rattus norvegicus [15]): 68 mg/kg
- Activity (Rattus norvegicus [16]): Toxic
- Activity (Rattus norvegicus [17]): Toxic
- Activity (Mus musculus [18]): Non-toxic
- Activity (Mus musculus [19]): inactive
- Activity (Mus musculus [20]): inactive
- Activity (Rattus norvegicus [21]): Toxic
- Activity (Mus musculus [22]): Non-toxic
- Activity (Mus musculus [23]): Active
- Activity (Rattus norvegicus [24]): Non-toxic
- Activity (Mus musculus [25]): Non-toxic
- Activity (Rattus norvegicus [26]): Toxic
- Activity (Mus musculus [27]): Active
- ED50 (Rattus norvegicus [28]): 52 mg/kg
- Ratio TD50/ED50 (Rattus norvegicus [29]): 5.5
- Activity (Rattus norvegicus [30]): Non-toxic
- Activity (Mus musculus [31]): Active
- Activity (Rattus norvegicus [32]): Active
- Activity (Mus musculus [33]): inactive
- Activity (Mus musculus [34]): Active
- Activity (Mus musculus [35]): inactive
- Activity (Rattus norvegicus [36]): inactive
- Activity (Mus musculus [37]): inactive
- ED50 (Rattus norvegicus [38]): 96 mg/kg
- ED97 (Rattus norvegicus [38]): 174 mg/kg
- TD50 [39]: 291 mg/kg
- Activity (Rattus norvegicus [40]): Toxic
- Activity (Rattus norvegicus [41]): inactive
